# Measurements collected from several papers.
# Each line is one published result; the experiments were not run side by side.
# Target: 5-hydroxytryptamine receptor 2A (HTR2A, Homo sapiens, UniProt P28223)
# Read-out: ligand displacement
SMILES,technique,concentration,inhibition
O=C(c1ccc(Cl)cc1)N(Cc1ccccc1)C1CCCCC1,radioligand,10 µM,14.5%
CCCNc1nc2ccccc2n1Cc1ccc(Cl)cc1,,10 µM,59.8%
CN1CCN(CCCOc2ccc(=O)n(-c3ccc(Cl)c(Cl)c3)n2)CC1,,1 µM,34.9%
N#Cc1cc(Cn2c(N3CCCC3)nc3ccccc32)ccc1F,,10 µM,5.32%
Oc1cccc(Nc2nc(-c3ccc(F)cc3F)cs2)c1,radioligand,10 µM,67%
COc1ccc(-n2nc(OCCCN3CCCCC3)ccc2=O)cc1,,1 µM,49.4%
C#CCOCCOCCOc1ccc2c3c1C1CCCC1N3CCNC2 (racemic),radioligand,10 µM,~70%
COc1cc2c3c(c1OC)-c1cc4c(cc1CC3N(C)CC2c1ccccc1)OCO4 (stereo not shown),radioligand,10 µM,< 50%
CCN(CC)c1ccc(C2Nc3ccc(C(=O)c4ccccc4)cc3NC3=C2C(=O)CC(C)(C)C3)cc1 (stereo not shown),radioligand,10 µM,-10%
O=C1N=C(N2CCCCN2)S/C1=C\c1ccc(F)cc1O,radioligand,10 µM,17%
